ChEMBL document CHEMBL1123857, “Pyridonecarboxylic acids as antibacterial agents. 9. Synthesis and antibacterial activity of 1-substituted 6-fluoro-1,4-dihydro-4-oxo-7-(4-pyridyl)-1,8-naphthyridine-3-carboxylic acids” (1987)
Values after ≈ are worked out from the molar mass of the structure shown.

Assays:
[1] = tested on: Staphylococcus aureus; experiment: Compound was tested in vitro for antibacterial activity against the microbial strain Staphylococcus aureus 209P JC-1.; assay type: functional
[2] = tested on: Escherichia coli; experiment: Compound was tested in vitro for antibacterial activity against the microbial strain Escherichia coli NIHJ JC-2.; assay type: functional
[3] = tested on: Pseudomonas aeruginosa; experiment: Compound was tested in vitro for antibacterial activity against the microbial strain Pseudomonas aeruginosa 12.; assay type: functional
[4] = tested on: Pseudomonas aeruginosa; experiment: Antibacterial activity against Pseudomonas aeruginosa 12 microbial strains; was determined expressed as MIC
[5] = tested on: Staphylococcus aureus; experiment: Antibacterial activity against Staphylococcus aureus 50774 microbial strains; was determined expressed as MIC
[6] = tested on: Mus musculus; experiment: Antibacterial activity against Escherichia coli P-5101 microbial strains in mice was determined expressed as ED50 (mg/kg); assay type: functional
In short: (§1)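 Male Std-ddY mice (20 ± 2 g), in groups of 10 or more, were infected with S. aureus 50774 (iv, 5×10^8 cells), E. coli P-5101 (ip, 9×10^6 cells) or P. aeruginosa 12 (ip, 4×10^3 cells). Compounds were suspended in 0.2% sodium (carboxymethyl)cellulose and dosed orally at 0 and 6 h postinfection. Survival was scored at 2 weeks for S. aureus and at 1 week for the others.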

[7] = tested on: Escherichia coli; experiment: Antibacterial activity against Escherichia coli P-5101 microbial strains was determined expressed as MIC
[8] = tested on: Mus musculus; experiment: Antibacterial activity against Pseudomonas aeruginosa 12 microbial strains in mice was determined expressed as ED50 (mg/kg); assay type: functional; in short: as §1
[9] = species: Mus musculus; experiment: Antibacterial activity (oral efficacy) against systemic infections due to Staphylococcus aureus 50774 microbial strains in mice was determined; assay type: functional; in short: as §1
[10] = tested on: Pseudomonas aeruginosa; experiment: Compound was tested in vitro for antibacterial activity against the microbial strainP. aeruginosa 12.; assay type: functional
In short: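 MIC (µg/mL) was determined by twofold agar dilution on Mueller-Hinton agar at pH 7.4. Inocula were about 10⁶ CFU. Growth was read after 20 h incubation at 37 °C.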

[11] = tested on: Staphylococcus aureus; experiment: Antibacterial activity against Staphylococcus aureus 50774 microbial strains; was determined expressed as MIC; remark: listed apart in the source
[12] = tested on: Escherichia coli; experiment: Antibacterial activity against Escherichia coli P-5101 microbial strains; was determined expressed as MIC

MIC [1] | MIC [2] | MIC [3] | MIC [4] | MIC [5] | MIC [7] | Structure (SMILES) | ED50 [6] | ED50 [8] | ED50 [9] | MIC [10] | MIC [11] | MIC [12]
1.56 µg/mL (≈ 5.01 µM) | 0.78 µg/mL (≈ 2.51 µM) | 6.25 µg/mL (≈ 20.1 µM) | – | – | – | C=Cn1cc(C(=O)O)c(=O)c2cc(F)c(-c3ccncc3)nc21 | – | – | – | – | – | –
0.39 µg/mL (≈ 1.15 µM) | 0.2 µg/mL (≈ 0.591 µM) | 0.78 µg/mL (≈ 2.31 µM) | – | – | – | O=C(O)c1cn(CCF)c2nc(N3CCNCC3)c(F)cc2c1=O | – | – | – | – | – | –
0.2 µg/mL (≈ 0.615 µM) | 0.1 µg/mL (≈ 0.307 µM) | 0.78 µg/mL (≈ 2.4 µM) | 0.78 µg/mL (≈ 2.4 µM) | 0.1 µg/mL (≈ 0.307 µM) | 0.05 µg/mL (≈ 0.154 µM) | O=C(O)c1cn(C2CC2)c2nc(-c3ccncc3)c(F)cc2c1=O | 4.48 mg/kg | 15 mg/kg | 5.43 mg/kg | – | – | –
0.39 µg/mL (≈ 1.24 µM) | 0.2 µg/mL (≈ 0.638 µM) | 3.13 µg/mL (≈ 9.99 µM) | – | – | – | CCn1cc(C(=O)O)c(=O)c2cc(F)c(-c3ccncc3)nc21 | – | – | – | – | – | –
0.78 µg/mL (≈ 2.65 µM) | 0.39 µg/mL (≈ 1.33 µM) | 3.13 µg/mL (≈ 10.6 µM) | 3.13 µg/mL (≈ 10.6 µM) | 0.39 µg/mL (≈ 1.33 µM) | 0.2 µg/mL (≈ 0.68 µM) | CCn1cc(C(=O)O)c(=O)c2ccc(-c3ccncc3)cc21 [ROSOXACIN] | 7.3 mg/kg | 29.2 mg/kg | 6.8 mg/kg | – | – | –

The remaining lines, values behind:

Structure (SMILES) | MIC [1] | MIC [2] | MIC [3] | MIC [4] | MIC [5] | MIC [7] | ED50 [6] | ED50 [8] | ED50 [9] | MIC [10] | MIC [11] | MIC [12]
CCn1cc(C(=O)O)c(=O)c2ccc(N3CCNCC3)nc21 | 12.5 µg/mL (≈ 41.3 µM) | 6.25 µg/mL (≈ 20.7 µM) | – | – | – | – | – | – | – | 12.5 µg/mL (≈ 41.3 µM) | – | –
O=C(O)c1cn(CCF)c2nc(-c3ccncc3)c(F)cc2c1=O | 0.39 µg/mL (≈ 1.18 µM) | 0.2 µg/mL (≈ 0.604 µM) | 1.56 µg/mL (≈ 4.71 µM) | 1.56 µg/mL (≈ 4.71 µM) | 0.39 µg/mL (≈ 1.18 µM) | 0.1 µg/mL (≈ 0.302 µM) | 4.91 mg/kg | 14.9 mg/kg | 3.37 mg/kg | – | – | –
C=Cn1cc(C(=O)O)c(=O)c2cc(F)c(N3CCNCC3)nc21 | 1.56 µg/mL (≈ 4.9 µM) | 0.1 µg/mL (≈ 0.314 µM) | 0.39 µg/mL (≈ 1.23 µM) | – | – | – | – | – | – | – | – | –
O=C(O)c1cn(CCO)c2nc(-c3ccncc3)c(F)cc2c1=O | 50 µg/mL (≈ 152 µM) | 1.56 µg/mL (≈ 4.74 µM) | 50 µg/mL (≈ 152 µM) | – | – | – | – | – | – | – | – | –
CCn1cc(C(=O)O)c(=O)c2ccc(-c3ccncc3)nc21 | 1.56 µg/mL (≈ 5.28 µM) | 0.78 µg/mL (≈ 2.64 µM) | 12.5 µg/mL (≈ 42.3 µM) | – | – | – | – | – | – | – | – | –
CCn1cc(C(=O)O)c(=O)c2cc(F)c(N3CCNCC3)nc21 [ENOXACIN] | 0.78 µg/mL (≈ 2.44 µM) | 0.2 µg/mL (≈ 0.624 µM) | 0.78 µg/mL (≈ 2.44 µM) | 0.78 µg/mL (≈ 2.44 µM) | – | – | 1.9 mg/kg | 9 mg/kg | 10 mg/kg | – | 0.78 µg/mL (≈ 2.44 µM) | 0.1 µg/mL (≈ 0.312 µM)
